Legend:
[1] = molecular target: Human immunodeficiency virus type 1 reverse transcriptase (Human immunodeficiency virus 1, UniProt Q72547, P236L); assay: Inhibition of Reverse transcriptase (P236L) using poly(rA)600:oligo(dT)10 as template primer.
[2] = molecular target: Human immunodeficiency virus type 1 reverse transcriptase (Human immunodeficiency virus 1, UniProt Q72547); assay: Inhibition of Reverse transcriptase (Wild Type) with poly(rA)600:oligo(dT)10 template primer
Summary of the method: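 Recombinant wild-type HIV-1 RT was assayed for RNA-dependent DNA polymerase activity on poly(rA)600:oligo(dT)10 template:primer. Duplicate points were run at 6 drug concentrations, and IC50 was derived by nonlinear least-squares fit.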

[3] = molecular target: Human immunodeficiency virus type 1 reverse transcriptase (Human immunodeficiency virus 1, UniProt Q72547, Y181C); assay: Inhibition of Reverse transcriptase (Y181C) using poly(rA)600:oligo(dT)10 as template primer.
[4] = Half life of the parent compound upon microsomal incubation in the presence of hepatic microsomal cytochrome P450.; type: ADME, Microsome; conditions: liver microsomes
[5] = tested on: Human immunodeficiency virus 1; assay: Antiviral activity against BHAP-resistant viral strain HIV-1 IIIB using Delaviridine (U-90512) as a comparator.; type: functional
[6] = tested on: Human immunodeficiency virus 1; assay: (§1) Antiviral activity against BHAP-resistant viral strain HIV-1 MF using Delaviridine (U-90512) as a comparator.; type: functional
[7] = tested on: Human immunodeficiency virus 1; assay: (§2) Antiviral activity against L-drug-resistant viral strain HIV-1 IIIB using L-697,661 as a comparator.; type: functional
[8] = IV clearance determined at an peroral dose of 30.2 mg/kg.; type: ADME, organism-based; design: dose 30.2 mg/kg, route oral; conditions: in vivo, po, read-out: Clearance
Summary of the method: (§3)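 Male Sprague–Dawley rats, fasted, dosed iv and orally in a crossover design with a 1-week washout between treatments (N = 3). Clearance, Vss and absolute oral bioavailability were taken from the iv and po legs.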

[9] = Oral bioavailability (dose 15 mg/kg i.v.); type: ADME, organism-based; conditions: eutheria, in vivo; summary of the method: as §3
[10] = Apparent terminal disposition half life […] at iv dose of 15 mg/kg; type: ADME, organism-based; design: dose 15 mg/kg, route intravenous; conditions: read-out: T1/2 beta (converted)
[11] = Apparent terminal disposition half life […] at peroral dose of 30.2 mg/kg.; type: ADME, organism-based; design: dose 30.2 mg/kg, route oral; conditions: po, read-out: T1/2 beta (converted)
[12] = Steady state volume of distribution (VSS) determined against male Sprague-Dawley rats at an iv dose of 15 mg/kg; type: ADME, organism-based; design: dose 15 mg/kg, route intravenous; conditions: rat, in vivo, read-out: Vss; summary of the method: as §3
[13] = tested on: Rattus norvegicus; assay: Steady state volume of distribution (VSS) determined against male Sprague-Dawley rats at an peroral dose of 30.2 mg/kg.; type: ADME, organism-based; design: dose 30.2 mg/kg, route oral; conditions: in vivo, po; summary of the method: as §3
[14] = IV clearance determined at an iv dose of 15 mg/kg; type: ADME, organism-based; design: dose 15 mg/kg, route intravenous; conditions: in vivo
[15] = IV clearance determined at an peroral dose of 30 mg/kg.; type: ADME, organism-based; design: dose 30 mg/kg, route oral; conditions: in vivo, po, read-out: Clearance; summary of the method: as §3
[16] = Absolute oral bioavailability at an peroral dose of 30 mg/kg orally; type: ADME, organism-based; conditions: in vivo, read-out: Bioavailabiility; summary of the method: as §3
[17] = tested on: Rattus norvegicus; assay: Steady state volume of distribution (VSS) determined against male Sprague-Dawley rats at an peroral dose of 30 mg/kg.; type: ADME, organism-based; design: dose 30 mg/kg, route oral; conditions: in vivo, po; summary of the method: as §3
[18] = Apparent terminal disposition half life […] at peroral dose of 30 mg/kg.; type: ADME, organism-based; design: dose 30 mg/kg, route oral; conditions: po, read-out: T1/2 beta (converted)
[19] = Absolute oral bioavailability at an iv dose of 15.2 mg/kg; type: ADME, organism-based; conditions: in vivo, read-out: Bioavailabiility; summary of the method: as §3
[20] = IV clearance determined at an peroral dose of 30.3 mg/kg.; type: ADME, organism-based; design: dose 30.3 mg/kg, route oral; conditions: in vivo, po, read-out: Clearance; summary of the method: as §3
[21] = Apparent terminal disposition half life […] at iv dose of 15.2 mg/kg; type: ADME, organism-based; design: dose 15.2 mg/kg, route intravenous; conditions: read-out: T1/2 beta (converted)
[22] = Apparent terminal disposition half life […] at peroral dose of 30.3 mg/kg.; type: ADME, organism-based; design: dose 30.3 mg/kg, route oral; conditions: po, read-out: T1/2 beta (converted)
[23] = Steady state volume of distribution (VSS) determined against male Sprague-Dawley rats at an iv dose of 15.2 mg/kg; type: ADME, organism-based; design: dose 15.2 mg/kg, route intravenous; conditions: rat, in vivo, read-out: Vss; summary of the method: as §3
[24] = tested on: Rattus norvegicus; assay: Steady state volume of distribution (VSS) determined against male Sprague-Dawley rats at an peroral dose of 30.3 mg/kg.; type: ADME, organism-based; design: dose 30.3 mg/kg, route oral; conditions: in vivo, po; summary of the method: as §3
[25] = tested on: Human immunodeficiency virus 1; assay: as §2; type: functional, organism-based
[26] = IV clearance determined at an iv dose of 15.2 mg/kg; type: ADME, organism-based; design: dose 15.2 mg/kg, route intravenous; conditions: in vivo; summary of the method: as §3
[27] = Absolute oral bioavailability at an peroral dose of 30.3 mg/kg orally.; type: ADME, organism-based; conditions: in vivo, read-out: Bioavailabiility; summary of the method: as §3
[28] = Absolute oral bioavailability at an iv dose of 14 mg/kg; type: ADME, organism-based; conditions: in vivo, read-out: Bioavailabiility; summary of the method: as §3
[29] = IV clearance determined at an peroral dose of 15 mg/kg.; type: ADME, organism-based; design: dose 15 mg/kg, route oral; conditions: in vivo, po, read-out: Clearance
[30] = Apparent terminal disposition half life […] at iv dose of 14 mg/kg; type: ADME, organism-based; design: dose 14 mg/kg, route intravenous; conditions: read-out: T1/2 beta (converted)
[31] = Apparent terminal disposition half life […] at peroral dose of 15 mg/kg.; type: ADME, organism-based; design: dose 15 mg/kg, route oral; conditions: po, read-out: T1/2 beta (converted)
[32] = Steady state volume of distribution (VSS) determined against male Sprague-Dawley rats at an iv dose of 14 mg/kg; type: ADME, organism-based; design: dose 14 mg/kg, route intravenous; conditions: rat, in vivo, read-out: Vss; summary of the method: as §3
[33] = Steady state volume of distribution (VSS) determined against male Sprague-Dawley rats at an peroral dose of 15 mg/kg.; type: organism-based; design: dose 15 mg/kg; summary of the method: as §3
[34] = molecular target: Human immunodeficiency virus type 1 reverse transcriptase (Human immunodeficiency virus 1) (UniProt Q72547); assay: Percent inhibition of Reverse transcriptase (RNA-dependent DNA polymerase activity against P236l RT) using poly(rA)600:oligo(dT)10 as template primer at 1 uM
Summary of the method: (§4)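 Recombinant RT (WT, P236L or Y181C) was assayed for RNA-dependent DNA polymerase activity with poly(rA)600:oligo(dT)10 as template:primer. Percent inhibition was measured with compound at a single concentration of 1 μM.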

[35] = molecular target: Human immunodeficiency virus type 1 reverse transcriptase (Human immunodeficiency virus 1) (UniProt Q72547); assay: Percent inhibition of Reverse transcriptase (RNA-dependent DNA polymerase activity against Wild Type RT) using poly(rA)600:oligo(dT)10 as template primer at 1 uM; summary of the method: as §4
[36] = tested on: Human immunodeficiency virus type 1 reverse transcriptase (Human immunodeficiency virus 1), Q72547 [Y181C]; assay: Percent inhibition of Reverse transcriptase (RNA-dependent DNA polymerase activity against Y181C RT) using poly(rA)600:oligo(dT)10 as template primer at 1 uM; summary of the method: as §4
[37] = tested on: Human immunodeficiency virus 1; assay: as §1; type: functional, organism-based

SMILES | IC50 [1] | IC50 [2] | IC50 [3] | EC90 [6] | EC90 [7] | further results
COC(=O)c1cccnc1N(C)C1CCN(C(=O)c2cc3cc(NS(C)(=O)=O)ccc3[nH]2)CC1 | 13 µM | 0.25 µM | 21 µM |  |  | 
CN(c1ncccc1CO)C1CCN(C(=O)c2cc3cc(NS(C)(=O)=O)ccc3[nH]2)CC1 | 7 µM |  | 15 µM |  |  | 
CCc1cccnc1N(CC)C1CCN(C(=O)c2cc3cc(NS(C)(=O)=O)ccc3[nH]2)CC1 | 0.21 µM | 0.098 µM | 0.43 µM |  |  | 
CCN(c1ncccc1CC(C)C)C1CCN(C(=O)c2cc3cc(NS(C)(=O)=O)ccc3[nH]2)CC1 | 0.43 µM | 0.41 µM | 0.88 µM | 1 µM | 0.1 µM | half-life [4]: 2.29 min; EC90 [5]: 0.05 µM
CC(C)Nc1cccnc1N(C)C1CCN(C(=O)c2cc3cc(NS(C)(=O)=O)ccc3[nH]2)CC1 |  |  |  |  | 1 µM | CL/F [8]: 44 mL/min/kg; bioavailability [9]: 4.3%; half-life [10]: 40.2 min; half-life [11]: 40.2 min; Vd [12]: 2.5 L/kg; Vss [13]: 2.5 L/kg
CCNc1cccnc1N(CC)C1CCN(C(=O)c2cc3cc(NS(C)(=O)=O)ccc3[nH]2)CC1 | 0.36 µM | 0.43 µM | 0.39 µM |  |  | 
CCCc1cccnc1N(CC)C1CCN(C(=O)c2cc3cc(NS(C)(=O)=O)ccc3[nH]2)CC1 | 0.37 µM | 0.27 µM | 0.45 µM | 0.1 µM | 0.09 µM | clearance [14]: 67 mL/min/kg; CL/F [15]: 67 mL/min/kg; bioavailability [9]: 9.8%; bioavailability [16]: 9.8%; half-life [10]: 49.2 min; Vd [12]: 3.2 L/kg; Vss [17]: 3.2 L/kg; half-life [4]: 1.68 min; EC90 [5]: 0.04 µM; half-life [18]: 49.2 min
CC(C)Cc1cccnc1N(C)C1CCN(C(=O)c2cc3cc(NS(C)(=O)=O)ccc3[nH]2)CC1 | 1.1 µM | 0.51 µM | 2.6 µM | 1.8 µM |  | bioavailability [19]: 64%; CL/F [20]: 45 mL/min/kg; half-life [21]: 53.4 min; half-life [22]: 53.4 min; Vd [23]: 2.73 L/kg; Vss [24]: 2.73 L/kg; half-life [4]: 5.9 min; EC50 [25]: > 1 µM; clearance [26]: 45 mL/min/kg; bioavailability [27]: 64%
CCN(c1ncccc1NC(C)C)C1CCN(C(=O)c2cc3cc(NS(C)(=O)=O)ccc3[nH]2)CC1 | 0.17 µM |  |  |  |  | 
CCc1cc(NCc2nc3c(Cl)ccc(Cl)c3o2)c(O)nc1C [L-697661] |  |  |  | 0.43 µM | > 10 µM | EC90 [5]: 4 µM
CCCN(c1ncccc1CC)C1CCN(C(=O)c2cc3cc(NS(C)(=O)=O)ccc3[nH]2)CC1 | 0.54 µM | 0.13 µM | 0.91 µM |  |  | 
CC(C)Nc1cccnc1N1CCN(C(=O)c2cc3cc(NS(C)(=O)=O)ccc3[nH]2)CC1 [DELAVIRDINE] |  |  |  | > 10 µM |  | bioavailability [28]: 64%; CL/F [29]: 13.6 mL/min/kg; half-life [30]: 60 min; half-life [31]: 60 min; Vd [32]: 1.21 L/kg; Vdss [33]: 1.21 L/kg
CCN(c1ncccc1COC)C1CCN(C(=O)c2cc3cc(NS(C)(=O)=O)ccc3[nH]2)CC1 | 0.3 µM | 0.14 µM | 0.84 µM | 0.77 µM | 1 µM | 
CCCc1cccnc1N(C)C1CCN(C(=O)c2cc3cc(NS(C)(=O)=O)ccc3[nH]2)CC1 |  |  |  |  |  | inhibition [34]: 40%; inhibition [35]: 84%; inhibition [36]: 25%
COCc1cccnc1N(C)C1CCN(C(=O)c2cc3cc(NS(C)(=O)=O)ccc3[nH]2)CC1 | 6.8 µM | 0.14 µM | 11 µM |  |  | EC50 [37]: 3 µM; EC50 [25]: > 3 µM
CCc1cccnc1N(C)C1CCN(C(=O)c2cc3cc(NS(C)(=O)=O)ccc3[nH]2)CC1 | 1.1 µM | 0.061 µM | 2 µM |  |  | 
